Test results from ChEMBL document CHEMBL1781979, “The discovery of novel calcium sensing receptor negative allosteric modulators” (Bioorg Med Chem Lett, 2009).
Calls of active or inactive are those of the source. The rule behind the calls is not given here.

Key:
[1] = target: T1, Extracellular calcium-sensing receptor (Homo sapiens, UniProt P41180); assay: Negative allosteric modulator activity at human recombinant calcium sensing receptor expressed in HEK cells; assay type: functional, cell-based, HEK293
T1 sequence (P41180 whole entry): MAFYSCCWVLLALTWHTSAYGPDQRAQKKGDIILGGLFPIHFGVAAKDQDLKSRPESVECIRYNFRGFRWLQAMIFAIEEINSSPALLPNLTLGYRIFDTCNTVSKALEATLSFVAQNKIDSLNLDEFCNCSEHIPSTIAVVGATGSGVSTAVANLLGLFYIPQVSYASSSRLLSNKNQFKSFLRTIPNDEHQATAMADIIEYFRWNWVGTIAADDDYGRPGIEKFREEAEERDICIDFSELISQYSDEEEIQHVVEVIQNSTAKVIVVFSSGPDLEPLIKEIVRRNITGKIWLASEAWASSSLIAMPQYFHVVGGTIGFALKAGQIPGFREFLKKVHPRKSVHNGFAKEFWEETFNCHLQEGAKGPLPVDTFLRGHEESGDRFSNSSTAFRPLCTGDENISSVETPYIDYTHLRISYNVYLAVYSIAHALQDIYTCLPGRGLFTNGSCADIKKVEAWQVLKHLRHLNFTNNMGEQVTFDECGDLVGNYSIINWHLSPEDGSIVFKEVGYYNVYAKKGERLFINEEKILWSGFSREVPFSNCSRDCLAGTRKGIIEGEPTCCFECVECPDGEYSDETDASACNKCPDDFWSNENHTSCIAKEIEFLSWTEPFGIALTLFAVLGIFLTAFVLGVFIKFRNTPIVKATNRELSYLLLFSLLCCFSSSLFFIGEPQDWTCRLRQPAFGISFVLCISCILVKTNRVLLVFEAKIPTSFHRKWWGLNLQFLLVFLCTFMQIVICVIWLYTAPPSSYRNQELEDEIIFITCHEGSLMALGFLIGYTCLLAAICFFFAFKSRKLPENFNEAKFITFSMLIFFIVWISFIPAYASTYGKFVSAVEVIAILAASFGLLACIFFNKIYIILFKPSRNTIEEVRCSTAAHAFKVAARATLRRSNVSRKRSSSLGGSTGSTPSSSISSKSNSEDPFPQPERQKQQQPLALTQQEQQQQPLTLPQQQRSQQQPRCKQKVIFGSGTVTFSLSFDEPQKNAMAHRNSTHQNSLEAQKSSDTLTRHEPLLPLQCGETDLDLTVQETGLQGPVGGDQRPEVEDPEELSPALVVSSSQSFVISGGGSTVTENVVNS
Procedure, shortened: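 Human recombinant CaSR expressed in HEK cells; potency from n = 3 determinations.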

[2] = Intrinsic clearance in human liver microsomes assessed per mg of protein; assay type: ADME, Microsome
Procedure, shortened: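 Stability in human liver microsomes reported as intrinsic clearance, µL/min/mg microsomal protein.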

[3] = Intrinsic clearance in rat liver microsomes assessed per mg of protein; assay type: ADME, Microsome
Procedure, shortened: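 Rat liver microsomes; stability expressed as intrinsic clearance in µL/min/mg of microsomal protein.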

[4] = Lipophilicity, log D of the compound; assay type: physicochemical; settings: octanol/water
Rattus norvegicus [5] = assay: Toxicity in Sprague-Dawley rat assessed as incidence of adverse effect at 500 mg/kg in 4 day drug toleration study; assay type: organism-based; parameters: dose 500 mg/kg; settings: in vivo, 96 h
Procedure, shortened: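 Rats given 500 mg/kg over a 4 day toleration study, monitored for adverse effects.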

[6] = Cmax in Sprague-Dawley rat at 10 mg/kg, po; assay type: ADME, organism-based; parameters: dose 10 mg/kg, route oral; settings: in vivo
Procedure, shortened: (§1)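 Oral dosing at 10 mg/kg to rats; total plasma Cmax and oral bioavailability determined from plasma exposure, alongside the 1 mg/kg iv leg.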

hERG (KCNH2) = hERG (KCNH2) (Homo sapiens, UniProt Q12809); assay: Inhibition of human ERG at 10 uM by whole cell voltage clamp technique
[7] = Inhibition of cytochrome P450; assay type: ADME
[8] = Oral bioavailability in Sprague-Dawley rat at 10 mg/kg; assay type: ADME, organism-based; settings: in vivo; procedure, shortened: as §1
Rattus norvegicus [9] = assay: Increase in PTH (1-84) release response in Sprague-Dawley rat at 10 mg/kg, po by PTH ELISA; assay type: functional, organism-based; parameters: dose 10 mg/kg
[10] = target: Extracellular calcium-sensing receptor (Homo sapiens) (UniProt P41180); assay: Negative allosteric modulator activity at human calcium sensing receptor expressed in HEK cells
[11] = Half life in Sprague-Dawley rat at 1 mg/kg, iv; assay type: ADME, organism-based; parameters: dose 1 mg/kg, route intravenous; settings: in vivo
Procedure, shortened: (§2)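 Intravenous dosing at 1 mg/kg to rats; volume of distribution, plasma clearance (mL/min/kg) and half-life derived from the iv plasma profile.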

Rattus norvegicus [12] = assay: Clearance in Sprague-Dawley rat at 1 mg/kg, iv; settings: in vivo
[13] = Volume of distribution in Sprague-Dawley rat at 1 mg/kg, iv; assay type: ADME, organism-based; parameters: dose 1 mg/kg, route intravenous; settings: in vivo; procedure, shortened: as §2
[14] = Clearance in Sprague-Dawley rat at 1 mg/kg, iv; assay type: ADME, organism-based; parameters: dose 1 mg/kg, route intravenous; settings: in vivo; procedure, shortened: as §2
[15] = Oral bioavailability in Sprague-Dawley rat; assay type: ADME, organism-based; settings: in vivo

Chain of hERG (KCNH2) (Q12809 whole entry): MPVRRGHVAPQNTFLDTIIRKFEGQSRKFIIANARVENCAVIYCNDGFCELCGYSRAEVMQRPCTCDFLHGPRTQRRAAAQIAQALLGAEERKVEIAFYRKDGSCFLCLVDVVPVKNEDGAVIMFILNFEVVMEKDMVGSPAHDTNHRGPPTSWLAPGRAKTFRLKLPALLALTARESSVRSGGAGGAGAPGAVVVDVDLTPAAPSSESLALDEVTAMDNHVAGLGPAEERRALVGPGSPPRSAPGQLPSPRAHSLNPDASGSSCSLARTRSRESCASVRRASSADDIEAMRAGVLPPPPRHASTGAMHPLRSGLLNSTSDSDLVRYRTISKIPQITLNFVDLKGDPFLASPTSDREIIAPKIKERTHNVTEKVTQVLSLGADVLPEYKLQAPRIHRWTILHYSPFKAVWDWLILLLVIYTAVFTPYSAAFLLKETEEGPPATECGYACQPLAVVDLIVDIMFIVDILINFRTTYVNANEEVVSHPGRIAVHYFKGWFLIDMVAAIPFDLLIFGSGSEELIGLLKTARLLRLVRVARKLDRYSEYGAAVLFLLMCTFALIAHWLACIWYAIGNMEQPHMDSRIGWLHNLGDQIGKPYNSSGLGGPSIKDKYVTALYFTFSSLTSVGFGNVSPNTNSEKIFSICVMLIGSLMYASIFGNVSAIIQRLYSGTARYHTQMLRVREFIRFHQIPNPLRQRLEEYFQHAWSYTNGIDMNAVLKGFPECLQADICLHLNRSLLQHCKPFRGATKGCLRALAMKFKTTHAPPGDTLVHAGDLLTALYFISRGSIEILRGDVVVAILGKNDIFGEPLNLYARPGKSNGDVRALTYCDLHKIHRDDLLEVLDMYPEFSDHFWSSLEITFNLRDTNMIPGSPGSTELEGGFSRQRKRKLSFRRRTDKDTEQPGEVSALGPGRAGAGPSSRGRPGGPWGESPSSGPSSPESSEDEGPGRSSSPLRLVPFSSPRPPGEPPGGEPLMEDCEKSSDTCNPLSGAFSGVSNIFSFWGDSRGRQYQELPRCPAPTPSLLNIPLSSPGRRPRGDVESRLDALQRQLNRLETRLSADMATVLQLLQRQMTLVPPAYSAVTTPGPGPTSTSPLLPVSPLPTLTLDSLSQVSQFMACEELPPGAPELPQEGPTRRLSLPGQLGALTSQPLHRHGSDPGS

SMILES	IC50 [1] [nM]	microsomal CLint [2] [µL/min/mg]	microsomal CLint [3] [µL/min/mg]	logD [4]	other results
Cc1ccc(CC(C)(C)NC[C@@H](O)COc2cc(C3CC4CC3C3C(C(=O)O)C43)ccc2F)cc1F (mixture of isomers)	300	20			
CC(C)(CC1Cc2ccccc2C1)NC[C@@H](O)COc1cc(C2CC3CC2C2C(C(=O)O)C32)cc(F)c1F (mixture of isomers)	56	19	35	2.6	
CC(C)(Cc1ccc2ccccc2c1)NC[C@@H](O)COc1cccc(Cl)c1C#N	23	157	> 100		
C[C@@H](OC[C@H](O)CNC(C)(C)Cc1ccc(Cl)cc1F)c1ccccc1C1CC2CC1C1C(C(=O)O)C21 (mixture of isomers)	50	16	14	2.8	
Cc1ccc(CC(C)(C)NC[C@@H](O)CO[C@H](C)c2ccccc2C2CC3CC2C2C(C(=O)O)C32)cc1F (mixture of isomers)	25	35	45	2.4	Activity (Rattus norvegicus [5]): Non-toxic; Cmax [6]: 1000 nM; inhibition at 10 µM (hERG (KCNH2)): < 10%; inhibition (INH) [7]: Not Active; bioavailability [8]: > 60%; Activity (Rattus norvegicus [9]): Active
CC(C)(CN1Cc2ccccc2C1=O)NC[C@@H](O)COc1cc(C2CC3CC2C2C(C(=O)O)C32)ccc1C#N (mixture of isomers)	350	9	< 10		
CC(C)(CC1Cc2ccccc2C1)NC[C@@H](O)COc1cc(CCC(=O)O)cc(F)c1F [RONACALERET]	146	< 8	90	1.5	IC50 [10]: 320 nM; Cmax [6]: 300 nM; inhibition at 10 µM (hERG (KCNH2)): < 10%; bioavailability [8]: 12%; Activity (Rattus norvegicus [9]): inactive
CC(C)(CC1Cc2ccccc2C1)NC[C@@H](O)COc1cc(C2CC3CC2C2C(C(=O)O)C32)ccc1C#N (mixture of isomers)	6	17	25	2	half-life [11]: 1.5 h; CL (Rattus norvegicus [12]): 83 mL/min/kg; Vd [13]: 5 L/kg; clearance [14]: 70 mL/min/kg; bioavailability [15]: < 10%
CC(C)(CC1Cc2ccccc2C1)NC[C@@H](O)COc1cccc(C2CC3CC2C2C(C(=O)O)C32)c1 (mixture of isomers)	900	15	50		
C[C@@H](OC[C@H](O)CNC(C)(C)CC1Cc2ccccc2C1)c1ccccc1C1CC2CC1C1C(C(=O)O)C21 (mixture of isomers)	3500	23	38		
Cc1ccc(CC(C)(C)NC[C@@H](O)COc2cc(C3CC4CC3C3C(C(=O)O)C43)ccc2C#N)cc1F (mixture of isomers)	23	15	27	2.3	half-life [11]: 1.5 h; CL (Rattus norvegicus [12]): 83 mL/min/kg; Vd [13]: 5 L/kg; clearance [14]: 70 mL/min/kg; bioavailability [15]: < 10%
Cc1ccc(CC(C)(C)NC[C@@H](O)COc2cccc(C3CC4CC3C3C(C(=O)O)C43)c2)cc1F (mixture of isomers)	3500	23	38		
Cc1ccc(CC(C)(C)NC[C@@H](O)CO[C@H](C)c2ccccc2C2CC3CC2C2C(C(=O)O)C32)cc1Cl (mixture of isomers)	18	33		2.6	
